The subject of assay [1] is L1210. Briefly: Compound was tested for its ability to inhibit L1210 cell growth after 72 hr at 0.03 uM concentration. It is filed as functional. To be noted: Mus musculus, L1210, 72 h. In outline:
(§1)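 L1210 cells are grown as stationary suspension cultures in Fishers medium with 10% heat-inactivated horse serum. Drug exposure is continuous for 72 h. Cell number is counted with a Coulter counter. Percent inhibition is calculated against untreated control cultures.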

The target in assay [2] is T1, Uridine-cytidine kinase 1 (Mus musculus, UniProt P52623).
T1 sequence (P52623 whole entry): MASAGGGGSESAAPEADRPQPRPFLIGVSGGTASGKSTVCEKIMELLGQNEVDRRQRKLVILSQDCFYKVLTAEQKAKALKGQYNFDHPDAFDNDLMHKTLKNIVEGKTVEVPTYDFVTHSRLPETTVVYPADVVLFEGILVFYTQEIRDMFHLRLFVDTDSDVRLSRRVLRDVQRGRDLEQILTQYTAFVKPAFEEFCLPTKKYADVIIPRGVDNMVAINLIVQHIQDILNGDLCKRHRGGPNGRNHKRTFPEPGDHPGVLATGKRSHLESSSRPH
Briefly: Binding affinity to uridine kinase from L1210. was determined from the dixon plot. In a few lines: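 Uridine kinase from L1210 cells. Uridine is used at 10, 40 and 200 μM, with inhibitor at 1, 0.5, 0.2 and 0.1 mM. Ki is taken from Dixon plots.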

In assay [3] the test system is L1210. Put plainly: Compound was tested for its ability to inhibit L1210 cell growth after 72 hr at 500 uM concentration. It counts as functional. The following applies: Mus musculus, L1210, 72 h. In outline:
as §1

Assay [4] deals with T2, Uridine-cytidine kinase 1 (Mus musculus) (UniProt P52623).
T2 sequence (whole entry): T1 sequence (P52623 whole entry)
Put plainly: Inhibition of uridine kinase from L1210 cells was evaluated by measuring the retention of phosphorylated product on DE81 filter papers at 1000 uM. It is filed as functional, cell-based.

Assay [5] addresses T2, Uridine-cytidine kinase 1 (Mus musculus). Put plainly: Inhibition of uridine kinase from L1210 cells was evaluated by measuring the retention of phosphorylated product on DE81 filter papers at 100 uM. It counts as functional, cell-based.
The test system of assay [6] is L1210. Put plainly: Compound was tested for its ability to inhibit L1210 cell growth after 72 hr at 1000 uM concentration. It counts as functional. To be noted: Mus musculus, L1210, 72 h. In outline: as §1
Assay [7] relates to L1210. Briefly: Compound was tested for its ability to inhibit L1210 cell growth after 72 hr at 100 uM concentration. It is filed as functional. To be noted: Mus musculus, L1210, 72 h. In outline:
as §1

The inhibition is the relative decrease from the control value, in per cent. By Ki is commonly meant the equilibrium dissociation constant of an inhibitor or competing ligand from its target. Read a low Ki as tighter binding.

`Nc1ccn([C@@H]2C=C(CO)[C@@H](O)[C@H]2O)c(=O)n1`: 0.03 µM produced 58% inhibition in the assay on L1210 [1]. In assay [2], this compound returned an inhibition constant (Ki) of 60 µM. This compound also showed an inhibition at 500 µM with L1210 [3] of 96%. Moreover, the inhibition was 89% in assay [4] and 57% in assay [5]. For the same compound, the inhibition at 1000 µM in the assay on L1210 [6] was determined as 99%. The inhibition at 100 µM with L1210 [7] turned out to be 99%.
`O=c1ccn([C@@H]2C=C(CO)[C@@H](O)[C@H]2O)c(=O)[nH]1` gave an inhibition at 500 µM in the assay with L1210 [3] of 12%. The inhibition was 78% in assay [4] and 35% in assay [5]. Moreover, the inhibition at 1000 µM in the assay with L1210 [6] turned out to be 36%. For the same compound, the inhibition at 100 µM with L1210 [7] was found to be 2%.
